Laboratory results taken from ChEMBL document CHEMBL4177580, “New 5-HT1A, 5HT2A and 5HT2C receptor ligands containing a picolinic nucleus: Synthesis, in vitro and in vivo pharmacological evaluation” (Bioorg Med Chem, 2017).
Calls of active or inactive are those of the source. No cut-off for these calls is given here.

Experiments:
[1] = tested on: Mus musculus; assay: Antidepressant-like activity in Swiss albino mouse assessed as reduction in immobility time at 7.5 mg/kg, ip dosed 1 hr before test by forced swimming test; assay type: functional, organism-based
Procedure, shortened: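 Male Swiss albino mice (18–24 g), compound i.p. in 0.1% DMSO/0.5% methylcellulose 1 h pre-test. Porsolt swim: cylinder 25 cm high, 10 cm diameter, 10 cm water at 23–25°C, 6 min session; immobility scored over last 4 min. Blind observer; one-way ANOVA with Dunnett's; mean ± SEM.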

[2] = tested on: Rattus norvegicus; assay: In-vivo 5-HT1A receptor antagonist activity in Wistar rat assessed as reduction in 8-OH-DPAT-stimulated induction of lower lip retraction by measuring lower lip retraction score at 30 mg/kg, ip dosed 15 mins before test (reference value: 2.875 +/- 0.08183)
[3] = molecular target: T1, Adrenergic receptor alpha-2 (Rattus norvegicus, UniProt P22086+P19328+P22909); assay: Displacement of [3H]RX 821002 from adrenergic alpha2 receptor in rat cerebral cortex
T1 sequence (P22086 whole entry): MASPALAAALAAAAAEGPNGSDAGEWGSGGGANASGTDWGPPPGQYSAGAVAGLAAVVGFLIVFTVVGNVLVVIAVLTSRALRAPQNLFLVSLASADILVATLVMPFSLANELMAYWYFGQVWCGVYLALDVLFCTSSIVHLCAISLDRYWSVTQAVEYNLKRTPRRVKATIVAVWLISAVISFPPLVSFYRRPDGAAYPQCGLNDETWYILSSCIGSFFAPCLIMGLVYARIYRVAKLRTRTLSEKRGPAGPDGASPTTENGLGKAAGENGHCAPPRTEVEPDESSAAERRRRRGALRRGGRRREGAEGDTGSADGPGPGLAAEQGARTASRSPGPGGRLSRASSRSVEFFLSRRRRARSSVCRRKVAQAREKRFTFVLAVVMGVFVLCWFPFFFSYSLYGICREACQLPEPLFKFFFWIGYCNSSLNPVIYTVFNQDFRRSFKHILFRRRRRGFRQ
T1 sequence (P19328 whole entry): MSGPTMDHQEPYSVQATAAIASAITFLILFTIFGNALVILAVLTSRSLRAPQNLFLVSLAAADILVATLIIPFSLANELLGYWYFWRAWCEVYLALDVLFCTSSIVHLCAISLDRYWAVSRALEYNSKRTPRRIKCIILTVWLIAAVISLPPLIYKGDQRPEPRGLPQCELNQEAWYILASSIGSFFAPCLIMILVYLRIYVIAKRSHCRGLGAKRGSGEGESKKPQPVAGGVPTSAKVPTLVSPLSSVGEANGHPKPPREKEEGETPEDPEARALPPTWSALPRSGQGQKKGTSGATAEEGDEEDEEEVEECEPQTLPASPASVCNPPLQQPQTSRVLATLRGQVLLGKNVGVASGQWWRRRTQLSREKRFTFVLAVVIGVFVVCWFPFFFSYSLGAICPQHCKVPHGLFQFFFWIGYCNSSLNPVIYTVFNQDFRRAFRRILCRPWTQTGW
T1 sequence (P22909 whole entry): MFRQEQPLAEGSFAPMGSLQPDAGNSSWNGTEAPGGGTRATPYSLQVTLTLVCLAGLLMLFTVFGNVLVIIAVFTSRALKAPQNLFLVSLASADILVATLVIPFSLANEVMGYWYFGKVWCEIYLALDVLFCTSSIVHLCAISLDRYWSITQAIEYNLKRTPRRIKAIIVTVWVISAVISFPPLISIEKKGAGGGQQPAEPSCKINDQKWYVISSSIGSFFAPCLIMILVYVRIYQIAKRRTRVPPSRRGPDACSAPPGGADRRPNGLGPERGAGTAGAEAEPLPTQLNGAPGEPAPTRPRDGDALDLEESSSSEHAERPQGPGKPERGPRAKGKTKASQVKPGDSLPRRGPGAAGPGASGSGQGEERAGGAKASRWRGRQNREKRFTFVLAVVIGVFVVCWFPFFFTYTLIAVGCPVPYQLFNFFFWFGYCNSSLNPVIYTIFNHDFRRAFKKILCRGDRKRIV

[4] = tested on: Mus musculus; assay: Induction of hypothermia in Swiss albino mouse assessed as reduction in body temperature at 30 mg/kg, ip measured after 30 mins post dose; assay type: functional, organism-based
Procedure, shortened: (§1)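 Normothermic male Swiss mice; rectal thermistor readings over 180 min. Baseline is the mean of readings 60 and 30 min before dosing; readings at 30, 60, 90, 120 min post-injection; Δt = tf − ti. Test compounds i.p. (DMSO/methylcellulose); 8-OH-DPAT (5 mg/kg) and WAY 100635 (0.1 mg/kg) s.c. in water. Two-way ANOVA, Bonferroni.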

[5] = molecular target: T2, 5-hydroxytryptamine receptor 1A (Rattus norvegicus, UniProt P19327); assay: Displacement of [3H]-8-OH-DPAT from serotonin 5-HT1A receptor in Sprague-Dawley rat brain cortex homogenates incubated for 30 mins by liquid scintillation spectrometry
T2 sequence (P19327 whole entry): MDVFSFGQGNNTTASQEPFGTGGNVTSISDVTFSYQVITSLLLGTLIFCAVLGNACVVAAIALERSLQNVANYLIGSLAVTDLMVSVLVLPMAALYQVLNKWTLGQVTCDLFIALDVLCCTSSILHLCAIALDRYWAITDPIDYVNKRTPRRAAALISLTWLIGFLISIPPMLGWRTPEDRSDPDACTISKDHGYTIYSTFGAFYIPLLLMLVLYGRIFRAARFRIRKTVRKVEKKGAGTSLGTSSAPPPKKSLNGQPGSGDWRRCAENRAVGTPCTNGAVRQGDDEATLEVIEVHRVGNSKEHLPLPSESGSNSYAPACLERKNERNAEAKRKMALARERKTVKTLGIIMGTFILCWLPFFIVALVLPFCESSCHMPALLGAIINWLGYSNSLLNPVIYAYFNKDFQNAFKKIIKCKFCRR

[6] = tested on: Mus musculus; assay: Toxicity in Swiss albino mouse assessed as reduction in spontaneous locomotor activity at 60 mg/kg, ip dosed 60 mins before test and measured after 30 mins; assay type: organism-based; conditions: in vivo, 0.5 h
Procedure, shortened: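 Spontaneous locomotion: mice dosed i.p. 60 min before being placed individually in an actometer for 30 min. Distance travelled read at 6 and 30 min. Cages cleaned with 70% ethanol between animals. One-way ANOVA with Dunnett's; mean ± SEM of one experiment.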

[7] = tested on: Mus musculus; assay: Induction of hypothermia in Swiss albino mouse assessed as reduction in body temperature at 30 mg/kg, ip measured after 60 mins post dose; assay type: functional, organism-based; procedure, shortened: as §1
[8] = molecular target: D(1A) dopamine receptor (Homo sapiens, UniProt P21728); assay: Displacement of [3H]SCH-23390 from human recombinant dopamine D1 receptor expressed in CHO cells; assay type: cell-based
Chain of D(1A) dopamine receptor (P21728 whole entry): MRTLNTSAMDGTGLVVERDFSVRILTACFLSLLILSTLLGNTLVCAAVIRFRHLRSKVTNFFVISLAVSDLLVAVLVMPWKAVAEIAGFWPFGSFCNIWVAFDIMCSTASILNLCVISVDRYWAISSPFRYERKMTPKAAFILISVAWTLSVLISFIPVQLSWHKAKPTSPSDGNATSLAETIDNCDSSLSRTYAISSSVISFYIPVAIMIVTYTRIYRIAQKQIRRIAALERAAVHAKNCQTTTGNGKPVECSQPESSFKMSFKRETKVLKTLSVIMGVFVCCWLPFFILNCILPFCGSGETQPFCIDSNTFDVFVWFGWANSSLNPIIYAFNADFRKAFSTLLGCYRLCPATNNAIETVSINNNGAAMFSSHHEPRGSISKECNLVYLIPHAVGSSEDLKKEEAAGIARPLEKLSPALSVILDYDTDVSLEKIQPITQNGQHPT

Question: What does the source list for O=C(NCCN1CCN(c2ccc(Cl)c(Cl)c2)CC1)c1ccccn1?
Answer: Activity [1]: Active; Activity_index [2]: 2.3; Ki [3]: 4200 nM; Activity [4]: Active; Ki [5]: 0.183 nM; Activity [6]: Toxic; Activity [7]: Active; Ki [8]: 610 nM
